ChEMBL document CHEMBL4340510, “Design, synthesis, and biological evaluation of truncated deguelin derivatives as Hsp90 inhibitors” (Eur J Med Chem, 2019)
The source made the active and inactive calls. No cut-off for these calls is given here.

Legend:
MCF7 [1] = assay: Induction of apoptosis in human MCF7 cells assessed as increase in late apoptotic cells after 36 hrs by Annexin V-FITC/propidium iodide double staining-based flow cytometry; type: functional, cell-based
Summary of the method: (§1)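 Cells (1×10^5/well) are cultured 24 h, then treated in triplicate for 36 h at 0.5, 1.0, 2.0 or 4.0 μM. Vehicle is 1‰ DMSO in complete medium. Cells are stained with FITC-Annexin V and PI for 15 min in the dark and analysed by flow cytometry. Mean±SD of three independent experiments.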

[2] = molecular target: T1, Heat shock protein HSP90 (Homo sapiens) (UniProt P07900+P08238); assay: Inhibition of HSP90 in human MCF7 cells assessed as decrease in phosphorylation of MAPK after 48 hrs by Western blot analysis; type: cell-based
Summary of the method: (§2)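 Cells are treated 48 h and washed twice in ice-cold PBS. They are lysed on ice for 20 min and spun at 13,000 g, 4 °C. 20 μg protein is run on 8-12% SDS-PAGE and transferred to PVDF. Membranes are probed overnight at 4 °C with primary antibodies (Bcl-xL, cleaved caspase-3, mTOR/p-mTOR, MAPK/p-MAPK, Akt/p-Akt, HIF-1α, survivin; β-actin/GAPDH loading). HRP secondary and chemiluminescence detection follow.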

[3] = molecular target: T1, Heat shock protein HSP90 (Homo sapiens); assay: Inhibition of HSP90 in human MCF7 cells assessed as down regulation of HIF-1alpha expression after 48 hrs by Western blot analysis; type: cell-based; summary of the method: as §2
MCF7 [4] = assay: Cell cycle arrest in human MCF7 cells assessed as accumulation at G2 phase at 4 uM after 48 hrs by propidium iodide staining-based flow cytometry (reference value: 22.74%); type: functional
Summary of the method: (§3)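 5×10^4 cells are seeded, incubated overnight, then treated 48 h. Cells are washed in cold PBS and fixed in 70% ethanol at −20 °C for 12 h. They are then stained with 100 µg/mL RNase plus 50 µg/mL PI in PBS, 37 °C for 30 min. DNA content is measured by flow cytometry.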

MCF7 [5] = assay: Induction of apoptosis in human MCF7 cells assessed as cell rounding at 0.5 to 4 uM after 36 hrs by hoechst 33258 staining-based fluorescence microscopy; type: functional
Summary of the method: (§4)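 Approximately 5×10^4 cells per well are exposed to 0, 0.5, 1.0, 2.0 or 4.0 μM for 36 h. Cells are PBS-washed and fixed in 4% paraformaldehyde for 30 min. They are stained with 20 μg/ml Hoechst 33258 for 15 min at room temperature in the dark, and nuclear morphology is examined by fluorescence microscopy.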

MCF7 [6] = assay: Induction of apoptosis in human MCF7 cells assessed as increase in early apoptotic cells at 0.5 to 4 uM after 36 hrs by Annexin V-FITC/propidium iodide double staining-based flow cytometry relative to control; type: functional; summary of the method: as §1
MCF7 [7] = assay: Antimigratory activity in human MCF7 cells at 250 to 1000 nM after 24 hrs by phase contrast inverted microscopy-based scratch wound healing assay; type: functional, cell-based
Summary of the method: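 Cells are grown to confluence in DMEM with 10% FBS and scratched with a sterile 200 μL pipette tip. Wounds are imaged by phase contrast on an inverted microscope (10× objective) at 0, 24 and 48 h. Eight images per treatment are analysed by drawing lines at the wound edges of migrating cells.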

MCF7 [8] = assay: Induction of apoptosis in human MCF7 cells assessed as condensation of chromosome at 0.5 to 4 uM after 36 hrs by hoechst 33258 staining-based fluorescence microscopy; type: functional, cell-based; summary of the method: as §4
[9] = molecular target: T1, Heat shock protein HSP90 (Homo sapiens); assay: Inhibition of HSP90 in human MCF7 cells assessed as reduction in AKT expression at 4 uM by coimmunoprecipitation-based Western blot assay; type: cell-based
Summary of the method: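 Cells are treated with 4 μM. Anti-Hsp90 or anti-Akt antibodies are added to the supernatants, and immune complexes are pulled down with protein A agarose. Complexes are eluted by boiling in loading buffer and immunoblotted with anti-Hsp90 or anti-Akt antibodies.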

[10] = molecular target: T1, Heat shock protein HSP90 (Homo sapiens); assay: Induction of HSP90-mediated AKT degradation in human MCF7 cells assessed as increase in ubiquitinated AKT expression at 4 uM by coimmunoprecipitation-based Western blot assay; type: cell-based
[11] = molecular target: T1, Heat shock protein HSP90 (Homo sapiens); assay: Inhibition of HSP90 in human MCF7 cells assessed as decrease in phosphorylation of mTOR after 48 hrs by Western blot analysis; type: cell-based; summary of the method: as §2
[12] = molecular target: T1, Heat shock protein HSP90 (Homo sapiens); assay: Inhibition of HSP90 in human MCF7 cells assessed as down regulation of survivin expression after 48 hrs by Western blot analysis; type: cell-based; summary of the method: as §2
NCI-H1299 [13] = assay: Antiproliferative activity against human NCI-H1299 cells assessed as inhibition of cell growth at 0.1 uM after 72 hrs by MTT assay relative to control; type: functional; settings: NCI-H1299, 72 h, read-out: GI
Summary of the method: (§5)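 Cells in RPMI 1640 are seeded at 4,000 cells/well and held 24 h at 37 °C, 5% CO2. Medium is replaced with compound-containing medium (DMSO ≤0.25%) for 72 h at 37 °C. MTT read-out by absorbance at 570 nm. Quadruplicate wells, repeated three times; values are means of three independent experiments.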

MCF7 [14] = assay: Induction of apoptosis in human MCF7 cells assessed as increase in cleaved-caspase3 expression at 1 to 4 uM after 48 hrs by Western blot analysis; type: functional, cell-based; summary of the method: as §2
MCF7 [15] = assay: Cell cycle arrest in human MCF7 cells assessed as increase in accumulation at S phase after 48 hrs by propidium iodide staining-based flow cytometry; type: functional; summary of the method: as §3
MCF7 [16] = assay: Induction of apoptosis in human MCF7 cells assessed as increase in early apoptotic cells after 36 hrs by Annexin V-FITC/propidium iodide double staining-based flow cytometry; type: functional, cell-based; summary of the method: as §1
MCF7 [17] = assay: Induction of apoptosis in human MCF7 cells assessed as rounding of nuclei at 0.5 to 4 uM after 36 hrs by hoechst 33258 staining-based fluorescence microscopy; type: functional, cell-based; summary of the method: as §4
MCF7 [18] = assay: Cell cycle arrest in human MCF7 cells assessed as accumulation at G2 phase at 1 uM after 48 hrs by propidium iodide staining-based flow cytometry (reference value: 22.74%); type: functional; summary of the method: as §3
MCF7 [19] = assay: Cell cycle arrest in human MCF7 cells assessed as accumulation at G1 phase at 4 uM after 48 hrs by propidium iodide staining-based flow cytometry (reference value: 60.61%); type: functional; summary of the method: as §3
[20] = molecular target: T1, Heat shock protein HSP90 (Homo sapiens); assay: Inhibition of HSP90 in human MCF7 cells assessed as decrease in phosphorylation of AKT after 48 hrs by Western blot analysis; type: cell-based; summary of the method: as §2
NCI-H1299 [21] = assay: Antiproliferative activity against human NCI-H1299 cells after 72 hrs by MTT assay; type: functional, cell-based; settings: NCI-H1299, 72 h; summary of the method: as §5
MCF7 [22] = assay: Cell cycle arrest in human MCF7 cells assessed as accumulation at S phase at 0.5 uM after 48 hrs by propidium iodide staining-based flow cytometry (reference value: 16.64%); type: functional; summary of the method: as §3
MCF7 [23] = assay: Cell cycle arrest in human MCF7 cells assessed as accumulation at G2 phase at 4 uM after 48 hrs by propidium iodide staining-based flow cytometry (reference value: […])
MCF7 [24] = assay: Cell cycle arrest in human MCF7 cells assessed as accumulation at S phase at 1 uM after 48 hrs by propidium iodide staining-based flow cytometry (reference value: 16.64%); type: functional; summary of the method: as §3
MCF7 [25] = assay: Cell cycle arrest in human MCF7 cells assessed as accumulation at G1 phase at 2 uM after 48 hrs by propidium iodide staining-based flow cytometry (reference value: 60.61%); type: functional; summary of the method: as §3

## COc1cc(OC)c(OC)cc1CC(=O)c1ccc2c(c1OC)C=CC(C)(C)O2
MCF7 [1]
  Activity: Dose-dependent effect
[2]
  inhibition: Dose-dependent effect
[3]
  inhibition: Dose-dependent effect
MCF7 [4]
  Activity: 29.7%
MCF7 [5]
  Activity: Active
MCF7 [6]
  Activity: 13.6 - 71.8%
MCF7 [7]
  Activity: Active
MCF7 [8]
  Activity: Active
[9]
  inhibition: Active
[10]
  Activity: Active
[11]
  inhibition: Dose-dependent effect
[12]
  inhibition: Dose-dependent effect
NCI-H1299 [13]
  inhibition of growth at 0.1 µM: 15.3%
MCF7 [14]
  Activity: Active
MCF7 [15]
  Activity: Dose-dependent effect
MCF7 [16]
  Activity: Dose-dependent effect
MCF7 [17]
  Activity: Active
MCF7 [18]
  Activity: 21.55%
MCF7 [19]
  Activity: 40.72%
[20]
  inhibition: Dose-dependent effect
NCI-H1299 [21]
  IC50: 3.4 µM
MCF7 [22]
  Activity: 22.99%
MCF7 [23]
  Activity: 29.58%
MCF7 [24]
  Activity: 23.2%
MCF7 [25]
  Activity: 46.21%
